TRPC6 act – mouse TRPC6 channel activation; Q61143; HEK293-TRPC6 membrane potential dye fluorescence; stronger effect = higher value; B-score at 10 µM; actives 0.13% (n = 310,000); AID 2550;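 active = B-score of the integrated fluorescence ratio above library mean plus 3 SD, and starting fluorescence ratio within library mean plus 5 SD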;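 note: higher score means more depolarization so channel activation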
TRPC6 inhibitor – blocks the mouse TRPC6 cation channel; Q61143; HEK293-TRPC6, membrane potential dye, ACh-evoked depolarization; stronger effect = lower value; B-score at 10 µM; actives 1.1% (n = 310,000);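 active = B-score under library mean minus 3 SD, initial fluorescence not abnormally high, positive integrated signal ratio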;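 note: B-score derived from integrated fluorescence ratio over the kinetic read; more negative B-score means stronger inhibition of depolarization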
TRPC4 block – TRPC4 (mouse) channel inhibition | B-score at 10 µM | Q9QUQ5 | actives 0.39% (n = 300,000) | AID 2247 | HEK293 TRPC4beta/mu-opioid, DAMGO-evoked Fluo4 calcium flux; stronger effect = lower value;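 active = B-score over 3 SD under the library average, no early fluorescence shift, positive overall ratio signal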
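Assay system: Stable TRPC4beta/mu-opioid receptor HEK293 cells | Reagent: DAMGO in two steps, submaximal then maximal | Compound dosing: Single concentration per test compound | Signal: Fluo4 Ca2+ flux fluorescence | Evaluation: Per-well B score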
TRPC4 potent – allosterically enhances the mouse TRPC4 cation channel | HEK293 TRPC4beta/mu-opioid, DAMGO EC20, Fluo-4 Ca2+ flux; stronger effect = higher value | actives 0.42% (n = 310,000) | B-score at 10 µM | Q9QUQ5;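 active = B-score of calcium response area above 5 SD of library B-scores, with initial fluorescence ratio within 5 SD of library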;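 note: B-score of integrated fluorescence ratio over time as area under calcium response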
TRPC4 agonist – activators of mouse TRPC4 channel. Q9QUQ5. HEK293 TRPC4beta/mu-opioid, Fluo4 calcium fluorescence; stronger effect = higher value. actives 0.49% (n = 310,000). B-score at 10 µM;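 active = B-score above 5 SD of library B-scores, and initial fluorescence ratio not above library mean plus 5 SD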;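 note: positive B-score marks a calcium rise read as TRPC4 activation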
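Material: HEK293 stable line with TRPC4beta plus mu-opioid receptor; technique: Fluo4 calcium-sensitive dye fluorescence, kinetic, 1 Hz baseline; timing: Fluo4 dye loading 45 min at room temperature, 110 s recording; controls: assay buffer as low control, maximal DAMGO as high control; read-out: integrated baseline-normalised fluorescence ratio, converted to per-well B score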
TRPC4 spec 2 – mouse TRPC4 off-target activity of TRPC6 inhibitors, second screen. inhibition, % at 10 µM. HEK293 TRPC4/MOR, membrane potential dye fluorescence; channel activated by saturating DAMGO dose. shares compounds with TRPC6 inhibitor. actives 42% (n = 920);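 active = compounds whose fluorescence signal differed from control wells by over 3 SD, either direction, in both duplicate plates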
TRPC4 spec – selectivity of TRPC6 inhibitors: effect on mouse TRPC4 | shares compounds with TRPC6 inhibitor | HEK293 TRPC4/mu-opioid, membrane potential fluorescence | activity change, negative = inhibition, % at 10 µM | actives 61% (n = 920);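 active = rise or fall in signal beyond 3 SD of buffer-only wells in both replicate plates, either sign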;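 note: integrated kinetic ratio of fluorescence range over baseline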
HEK293 MPD ctr 2-1 – parental HEK293 nonspecific activity of TRPC6 inhibitors, second screen | actives 31% (n = 920) | parental HEK293 membrane potential dye fluorescence; maximal acetylcholine challenge after compound addition | signal change vs control, % at 10 µM | shares compounds with TRPC6 inhibitor;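 active = membrane potential signal moving either way by over 3 SD of the maximum-effect control, in both duplicate plates, meaning non-specific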
HEK293 MPD ctr-1 – checks TRPC6 inhibitor effects in parental HEK293 cells | parental HEK293 membrane potential dye fluorescence | membrane potential signal change, % at 10 µM | shares compounds with TRPC6 inhibitor | actives 60% (n = 920);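 active = membrane potential signal shifting up or down by more than 3 SD of buffer-only wells, on both duplicate plates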
HEK293 MPD ctr-2 – counter-screen for TRPC6 modulators: effect in parental HEK293 cells | shares compounds with TRPC6 inhibitor | membrane potential dye fluorescence | actives 51% (n = 2,400) | membrane potential signal change, % at 10 µM;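 active = membrane potential signal moves up or down beyond 5 SD from buffer-only wells, on both duplicate plates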
HEK293 MPD ctr 2-2 – second counter-screen for TRPC6 modulators: effect in parental HEK293 cells | shares compounds with TRPC6 inhibitor | actives 14% (n = 2,400) | membrane potential dye fluorescence; after compound, maximal acetylcholine stimulation | inhibition, % at 10 µM;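 active = membrane potential signal drops by more than 5 SD from the mean control signal, in both duplicate plates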;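 note: plate controls were acetylcholine ECmax control wells for no effect and buffer only wells for full effect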
TRPC4 ctr mod – selectivity of TRPC6 modulators against mouse TRPC4. shares compounds with TRPC6 inhibitor. HEK293 TRPC4/mu-opioid, membrane potential fluorescence. percent change from control (negative = decrease, positive = increase), % at 10 µM. actives 69% (n = 2,400). AID 488927;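 active = membrane potential signal moved up or down beyond 5 SD of buffer control wells, in both duplicate plates, actives on both sides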;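 note: plate controls were assay buffer wells for no effect and DAMGO maximal-effect wells for full effect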
TRPC4/MOR inh 2 – second check of whether TRPC6 modulators also affect mouse TRPC4; shares compounds with TRPC6 inhibitor; HEK293 TRPC4/mu-opioid, membrane potential dye fluorescence; stimulated with maximal-effect DAMGO; inhibition, % at 10 µM; actives 55% (n = 2,400); AID 488928;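 active = drop in membrane potential signal beyond 5 SD of the control wells in both duplicate plates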;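 note: TRPC4 counter screen for TRPC6 hits run under conditions tuned for TRPC6 not TRPC4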
TRPC6 inh conf – confirmation of mouse TRPC6 inhibitors | shares compounds with TRPC6 inhibitor | HEK293-TRPC6, membrane potential dye, ACh-evoked depolarization | inhibition, % at 10 µM | actives 43% (n = 3,300);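 active = fluorescence ratio falls more than 5 SD below the full-stimulation control mean, in both duplicate runs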;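 note: integrated fluorescence ratio of peak minus minimum over baseline after agonist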
TRPC6 act confirm – confirmation of mouse TRPC6 activators | shares compounds with TRPC6 inhibitor | HEK293-TRPC6 membrane potential dye fluorescence, FDSS | activation, % at 10 µM | actives 11% (n = 2,800) | AID 488961;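 active = ratio signal rise beyond 5 SD above unstimulated control wells' mean, seen in both duplicate runs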;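 note: plate controls were buffer EC0 wells for no effect and acetylcholine ECmax response for full effect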
Active calls of the source: *; i = inactive; x = not tested or not shown. Only some compounds are listed: those with a hit (about 2.3% of all), similar ones and a draw of the others.

SMILES	TRPC6 act	TRPC6 inhibitor	TRPC4 block	TRPC4 potent	TRPC4 agonist	HEK293 MPD ctr-2	HEK293 MPD ctr 2-2	TRPC4 ctr mod	TRPC4/MOR inh 2	TRPC6 inh conf	TRPC6 act confirm	others
Oc1ccc(Nc2ccnc3cc(Cl)ccc23)cc1	i	i	i	i	i	x	x	x	x	x	x
O=C1c2ccccc2-c2onc3c(N4CCN(CCO)CC4)cc(N4CCN(C(=O)c5ccco5)CC4)c1c23	i	-7*	i	i	i	x	x	x	x	i	i	TRPC4 spec 2=i;TRPC4 spec=-46.6%*;HEK293 MPD ctr 2-1=i;HEK293 MPD ctr-1=-608.5%*
Clc1ccc2c(N3CCOCC3)ccnc2c1	i	i	i	i	i	x	x	x	x	x	x
Cc1ccc(S(=O)(=O)N2CCN(C(=O)c3cccc(F)c3)CC2)cc1	i	-6.11*	i	i	i	i	i	i	i	69.5%*	x
NCc1cc2c3c(c1)CCCN3CCC2	i	-5.73*	i	i	i	i	i	i	i	i	i
Cc1cc(C)nc(NC(=NCCc2c[nH]c3ccccc23)NC(=O)Nc2ccc(Cl)cc2)n1	i	i	i	i	i	x	x	x	x	x	x
COCCCNc1nc2c(c(=O)n(Cc3ccc(OC)cc3)c(=O)n2C)n1C	i	i	i	i	i	x	x	x	x	x	x
Cc1ccc[n+](CC(=O)c2cc3ccccc3oc2=O)c1	i	-6.5*	i	i	i	-76.0%*	i	-21.5%*	i	70.5%*	i
COc1ccc2[nH]c3c(C)c4ccncc4c(C)c3c2c1	i	-6.21*	i	i	i	-159.0%*	i	-43.0%*	33.0%*	i	i
CCOC(=O)C1NC(=O)CC1c1ccccc1 (stereo not drawn)	i	i	i	i	i	x	x	x	x	x	x
CN1CCN(c2ccc(Cl)cc2NC(=O)c2ccc(=O)n(C)n2)CC1	i	-9.02*	i	i	i	-340.0%*	67.5%*	-59.0%*	54.0%*	52.0%*	i
CN(C)S(=O)(=O)c1cccc(-c2nnc3n2CCCCC3)c1	i	i	i	i	i	x	x	x	x	x	x
S=C(NCc1ccc(Cl)cc1)N1CCN(c2ccccn2)CC1	i	i	i	i	i	x	x	x	x	x	x
CCCCCCC(=O)N1CCCC(c2nc(-c3cccc(OC)c3)no2)C1 (stereo not drawn)	i	-5.86*	i	i	i	i	i	10.5%*	30.5%*	64.5%*	x
O=C(c1cccs1)N1CCCC(c2nc3c(nnn3Cc3ccc(F)cc3)c(=O)[nH]2)C1 (stereo not drawn)	i	-7.53*	i	i	i	x	x	x	x	i	i	TRPC4 spec 2=i;TRPC4 spec=i;HEK293 MPD ctr 2-1=i;HEK293 MPD ctr-1=i
O=C1NC(=S)S/C1=C/c1ccc(Oc2cnccn2)cc1	i	i	i	i	i	x	x	x	x	x	x
CN(C)CCCN(C(=O)c1cc2ccccc2oc1=O)c1nc2c(F)cccc2s1	i	-6.5*	i	i	i	i	i	-21.5%*	88.0%*	70.0%*	i
CCOc1ccc(OCc2ccc(C(=O)OCc3ccccn3)o2)cc1	i	-6.04*	i	i	i	i	i	11.0%*	i	i	i
Cc1ccc(-c2csc(NC(=O)/C=C/c3ccco3)c2C(=O)O)cc1	i	-5.15*	i	i	i	i	i	i	i	i	i
O=C(Nc1cc(C(F)(F)F)ccc1N1CCOCC1)c1ccccc1	i	i	i	i	i	x	x	x	x	x	x
CCCn1nc([N+](=O)[O-])c(C(C#N)c2nc3ccccc3o2)c(Cl)c1=O (stereo not drawn)	i	-7.93*	-5*	i	i	-217.0%*	i	-46.0%*	81.0%*	68.5%*	i
Cc1cc(-c2ccc(C)c(S(=O)(=O)NCC3CCN(Cc4cccc(F)c4)CC3)c2)on1	i	i	i	i	i	x	x	x	x	x	x
O=[N+]([O-])c1cc(/C=N/n2cnnc2)ccc1N1CCCC1	i	-5.17*	i	i	i	-76.0%*	i	-15.0%*	i	i	i
COc1ccc(NC(=O)CSc2nnc(Cc3ccc(C)cc3)c(=O)n2N)cc1	i	i	i	i	i	x	x	x	x	x	x
Cc1cccc(OCc2nnc(SCc3cc(=O)n4cc(Br)ccc4n3)o2)c1	i	-8*	i	i	i	x	x	x	x	i	i	TRPC4 spec 2=i;TRPC4 spec=0.1%*;HEK293 MPD ctr 2-1=i;HEK293 MPD ctr-1=0.6%*
N#CC1=C(N)C(C#N)(C#N)C(c2ccc[nH]2)C2CCCC=C12 (stereo not drawn)	i	i	i	i	i	x	x	x	x	x	x
O=C(c1ccco1)N1CCN(c2ncnc3c(-c4ccc(Cl)cc4)nsc23)CC1	i	i	i	i	i	x	x	x	x	x	x
CC1=NN(c2ccccc2)C(=O)/C1=C/C=C/c1ccc(N(C)C)cc1	i	-11.6*	i	i	i	x	x	x	x	80.9%*	i	TRPC4 spec 2=74.0%*;TRPC4 spec=-14.0%*;HEK293 MPD ctr 2-1=i;HEK293 MPD ctr-1=-140.5%*
